In PMC5126733 (Journal of medicinal chemistry, 2015):

What was measured:
[1] = system: ER in MCF-7-2a cells; details: cited from earlier work
[2] = target: T1, recombinant human ER-α (Homo sapiens, UniProt P03372); details: at 100 μM compound; compound 7; cited from earlier work
T1 sequence (P03372 1-595): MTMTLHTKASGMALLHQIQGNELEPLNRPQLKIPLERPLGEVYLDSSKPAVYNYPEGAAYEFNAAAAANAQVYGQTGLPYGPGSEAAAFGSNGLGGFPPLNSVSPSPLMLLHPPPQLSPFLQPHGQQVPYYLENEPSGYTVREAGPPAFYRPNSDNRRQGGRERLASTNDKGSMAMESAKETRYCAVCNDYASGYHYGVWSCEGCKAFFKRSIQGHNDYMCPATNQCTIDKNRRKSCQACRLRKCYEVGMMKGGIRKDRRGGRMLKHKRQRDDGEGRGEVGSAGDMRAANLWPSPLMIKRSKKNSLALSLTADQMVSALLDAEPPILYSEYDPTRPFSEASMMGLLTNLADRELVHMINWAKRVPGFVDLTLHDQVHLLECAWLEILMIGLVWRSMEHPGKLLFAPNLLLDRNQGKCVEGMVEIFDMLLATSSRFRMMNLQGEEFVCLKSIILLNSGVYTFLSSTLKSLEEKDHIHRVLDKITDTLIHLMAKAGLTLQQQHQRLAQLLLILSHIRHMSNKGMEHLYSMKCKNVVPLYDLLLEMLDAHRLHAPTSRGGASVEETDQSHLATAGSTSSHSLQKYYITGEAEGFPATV

[3] = system: progesterone receptor (PGR) mRNA expression in MCF-7 human breast cancer cells; test: Antagonism of β-estradiol; type: cell-based; details: MCF-7 cells, 1 μM compound, 10 nM E2, 24 h
Summary of the method: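 MCF-7 cells were grown in MEM with 10% FBS at 37 °C in 5% CO2, then preconditioned 72 h in charcoal-stripped FBS. They were treated 24 h with 1 μM test compound, vehicle (0.1% methanol) or a positive-control antiestrogen, all with 10 nM E2. PGR mRNA was measured by TaqMan RT-qPCR (40 cycles), normalized to GAPDH by 2−ΔΔCt, and expressed as % of E2-stimulated expression.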

[4] = target: T2, recombinant human aromatase (CYP19) (Homo sapiens, UniProt P11511); test: Inhibition of recombinant human aromatase; type: biochemical; details: ratio of aromatase IC50 values vs compound 7
T2 sequence (P11511 1-503): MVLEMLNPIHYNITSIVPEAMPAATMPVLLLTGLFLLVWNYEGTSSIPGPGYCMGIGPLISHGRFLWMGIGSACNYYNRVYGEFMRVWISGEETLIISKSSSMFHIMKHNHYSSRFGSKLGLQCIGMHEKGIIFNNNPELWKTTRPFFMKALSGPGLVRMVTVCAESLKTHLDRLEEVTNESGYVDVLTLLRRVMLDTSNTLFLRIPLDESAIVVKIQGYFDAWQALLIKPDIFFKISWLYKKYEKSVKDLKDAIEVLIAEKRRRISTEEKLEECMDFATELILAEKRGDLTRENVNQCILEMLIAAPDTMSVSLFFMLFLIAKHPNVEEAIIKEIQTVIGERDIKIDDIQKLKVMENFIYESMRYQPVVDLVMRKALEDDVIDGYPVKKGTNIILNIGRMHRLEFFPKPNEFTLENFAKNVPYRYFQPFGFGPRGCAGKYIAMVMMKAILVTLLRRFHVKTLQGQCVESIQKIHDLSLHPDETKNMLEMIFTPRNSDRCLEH

[5] = system: postmenopausal women with breast cancer; details: five-year ATAC trial, anastrozole alone compared to tamoxifen alone; cited from earlier work
[6] = combination arm (with tamoxifen) of the ATAC trial; cited from earlier work

For CCC(=C(c1ccc(O)cc1)c1ccc(O)cc1)c1ccccc1 [Compound 7], the ER antagonist/agonist character [1] is given as “good ER antagonist without significant agonistic side effects” and the ER-α percent competition [2] is given as 80% competition.

For Oc1ccc(C(=C(Cn2ccnc2)c2ccccc2)c2ccc(O)cc2)cc1 [Compound 12, 4,4'-(3-(1H-Imidazol-1-yl)-2-phenylprop-1-ene-1,1-diyl)diphenol], the “PGR mRNA expression level in the presence of 10 nM E2 (E2 alone = 100%)” value (“PGR mRNA expression level … (E2 alone = 100%)” below) [3] was 26-31% and the “fold improvement in aromatase inhibitory activity compared with 7” value [4] was > 5000 fold.

With Oc1ccc(C(Cn2ccnc2)=C(c2ccc(O)cc2)c2ccc(O)cc2)cc1 [Compound 18a, 4,4',4”-(3-(1H-Imidazol-1-yl)prop-1-ene-1,1,2-triyl)triphenol] the “PGR mRNA expression level … (E2 alone = 100%)” value [3] was 26-31%.

With Oc1ccc(C(=C(Cn2ccnc2)c2ccc(O)c(F)c2)c2ccc(O)cc2)cc1 [Compound 18b, 4,4'-(2-(3-Fluoro-4-hydroxyphenyl)-3-(1H-imidazol-1-yl)prop-1-ene-1,1-diyl)diphenol] the “PGR mRNA expression level … (E2 alone = 100%)” value [3] was 26-31%.

For Nc1ccc(C(Cn2ccnc2)=C(c2ccc(O)cc2)c2ccc(O)cc2)cc1 [Compound 26, 4,4'-(2-(4-Aminophenyl)-3-(1H-imidazol-1-yl)prop-1-ene-1,1-diyl)diphenol], the “PGR mRNA expression level … (E2 alone = 100%)” value [3] was 26-31%.

In the case of CC(C)(C#N)c1cc(Cn2cncn2)cc(C(C)(C)C#N)c1 [anastrozole], the “improvement of disease-free survival” value [5] is listed as 13%, the “reduction in occurrence of contralateral breast cancer” value [5] is listed as 42% and the “reduction in risk of distant metastasis” value [5] is listed as 14%. For the same compound, the “reduction in the time-to-recurrence” value [5] was 21% and the “lowering of serum concentration of anastrozole in the combination arm” value [6] was 27%.

In the case of Endoxifen, the “PGR mRNA expression level … (E2 alone = 100%)” value [3] was 10%.
